Data reported in ChEMBL document CHEMBL4152376, “Optimization of 8-Hydroxyquinolines as Inhibitors of Catechol O-Methyltransferase” (J Med Chem, 2018).

Legend:
Rattus norvegicus [1] = assay: Volume of distribution at steady state in rat at 1 mg/kg, iv or 3/10 mg/kg, po; assay type: ADME, organism-based; conditions: in vivo
How it was run: (§1)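 Rat pharmacokinetics after a 1 mpk iv dose (n=3) and a 3 or 10 mpk oral dose (n=3).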

[2] = biological target: T1, Catechol O-methyltransferase (Rattus norvegicus, UniProt P22734); assay: Inhibition of c-terminal hexa-His tagged rat S-COMT expressed in HEK293-6E cell membrane homogenate using 7,8-dihydroxy-4-methylcoumarin as substrate after 1 hr in presence of SAM by MTase glo methyltransferase assay
T1 sequence (P22734 whole entry): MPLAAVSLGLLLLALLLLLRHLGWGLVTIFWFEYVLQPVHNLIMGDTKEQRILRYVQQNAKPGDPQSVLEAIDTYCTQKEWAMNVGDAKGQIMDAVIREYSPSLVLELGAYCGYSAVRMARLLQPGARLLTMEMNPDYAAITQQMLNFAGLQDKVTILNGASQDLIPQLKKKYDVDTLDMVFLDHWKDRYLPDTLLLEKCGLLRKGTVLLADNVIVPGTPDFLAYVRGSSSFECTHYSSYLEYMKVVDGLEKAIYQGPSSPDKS
How it was run: (§2)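 His6-tagged S-COMT (human or rat), expressed in 293-6E cells and purified by Ni-NTA and size exclusion, 1 ng per well. 20 µM SAM and 10 µM 7,8-dihydroxy-4-methylcoumarin in pH 6.9 Tris/MgCl2/DTT buffer, 1.5% DMSO. 1 h at 37 °C, then MTase-Glo luminescence read against a SAH standard curve. […] 4-parameter IC50; triplicate wells, three runs.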

[3] = biological target: T1, Catechol O-methyltransferase; assay: Inhibition of c-terminal hexa-His tagged rat MB-COMT expressed in HEK293 cell membrane homogenate using norepinephrine as substrate after 1 hr in presence of SAM by MTase glo methyltransferase assay
How it was run: (§3)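 Membrane homogenate of HEK293 cells expressing C-terminal His6 MB-COMT (human about 7 ng, rat about 4 ng per well, protein by Bradford […]). 20 µM SAM and 7 µM norepinephrine in 50 mM Tris, 5–10 mM MgCl2, 2.5 mM DTT, pH 6.9, final DMSO 1.5%. 1 h at 37 °C, then MTase-Glo luminescence. […] 4-parameter IC50 fit; triplicate points, three experiments.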

Rattus norvegicus [4] = assay: In vivo inhibition of COMT in Sprague-Dawley rat assessed as DOPAC levels in CSF at 10 mg/kg, po measured at 4 hrs post dose by LC-MS analysis relative to control; assay type: functional
How it was run: (§4)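 Male Sprague Dawley rats (176–200 g on arrival) dosed orally at 10 mg/kg in Tween80/antifoam/methylcellulose suspension, 10 mL/kg, vehicle group as control (n=5–10). At 4 h under isoflurane, CSF drawn from cisterna magna. HVA and DOPAC quantified by LC-MS against standards in 0.01 M perchloric acid/aCSF with d5 internal standards. Reported as % of vehicle.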

[5] = biological target: T2, Catechol O-methyltransferase (Homo sapiens, UniProt P21964); assay: Inhibition of c-terminal hexa-His tagged human S-COMT expressed in HEK293-6E cell membrane homogenate using 7,8-dihydroxy-4-methylcoumarin as substrate after 1 hr in presence of SAM by MTase glo methyltransferase assay; how it was run: as §2
T2 sequence (P21964 whole entry): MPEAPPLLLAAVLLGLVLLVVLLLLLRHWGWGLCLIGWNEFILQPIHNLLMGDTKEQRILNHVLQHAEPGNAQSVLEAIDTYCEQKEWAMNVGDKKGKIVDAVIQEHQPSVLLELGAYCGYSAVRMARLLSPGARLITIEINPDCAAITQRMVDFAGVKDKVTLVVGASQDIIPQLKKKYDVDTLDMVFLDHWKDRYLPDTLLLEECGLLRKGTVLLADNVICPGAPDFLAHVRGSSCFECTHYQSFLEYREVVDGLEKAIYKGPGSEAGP

[6] = Efflux ratio of permeability in MDCK cells; assay type: ADME, cell-based, Canis lupus familiaris; conditions: dog
How it was run: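 Efflux ratio taken as […] transport across P-glycoprotein-expressing MDCK cells.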

[7] = Unbound drug level in brain of Sprague-Dawley rat at 10 mg/kg, po after 4 hrs by ES-UPLC analysis; assay type: ADME, organism-based; conditions: in vivo
How it was run: (§5)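 Sprague Dawley rats given 10 mg/kg po; CSF, plasma and brain collected at 4 h. Drug measured in CSF; free plasma and brain levels computed from total levels using plasma protein and brain tissue binding fractions. Free CSF derived from CSF binding by equilibrium dialysis with pooled rat CSF. Ratios taken from these values.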

[8] = biological target: T2, Catechol O-methyltransferase; assay: Inhibition of c-terminal hexa-His tagged human MB-COMT expressed in HEK293 cell membrane homogenate using norepinephrine as substrate after 1 hr in presence of SAM by MTase glo methyltransferase assay; how it was run: as §3
[9] = Ratio of unbound drug level in CSF of Sprague-Dawley rat to unbound plasma concentration in Sprague-Dawley rat at 10 mg/kg, po after 4 hrs by ES-UPLC analysis; assay type: ADME, organism-based; conditions: CSF and plasma; how it was run: as §5
[10] = Apparent permeability of the compound in MDCK cells; assay type: ADME, cell-based, Canis lupus familiaris; conditions: dog
[11] = Unbound plasma concentration in Sprague-Dawley rat 10 mg/kg, po after 4 hrs by ES-UPLC analysis; assay type: ADME, organism-based; conditions: in vivo; how it was run: as §5
Rattus norvegicus [12] = assay: In vivo inhibition of COMT in Sprague-Dawley rat assessed as HVA levels in CSF at 10 mg/kg, po measured at 4 hrs post dose by LC-MS analysis relative to control; assay type: functional; design: scale not given: the % may be the effect or the level left; how it was run: as §4
[13] = Ratio of drug level in CSF of Sprague-Dawley rat to unbound brain concentration in Sprague-Dawley rat at 10 mg/kg, po after 4 hrs by ES-UPLC analysis; assay type: ADME, organism-based; conditions: in vivo; how it was run: as §5
[14] = Drug uptake in brain of C57BL/6J mouse at 10 mg/kg, ip measured at 1 hr post dose; assay type: ADME, organism-based; conditions: C57BL/6J, brain, read-out: Drug uptake
How it was run: (§6)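 Male C57BL/6J mice (8 weeks), single ip injection of 10 mg/kg suspended in 0.1% Tween80/0.1% antifoam/1% methylcellulose at 10 mL/kg. Two mice per timepoint; at 1 h, plasma separated at 4 °C and brain homogenized in 4 volumes PBS pH 7.4. Total brain and plasma levels measured.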

[15] = Protein binding in CSF of Sprague-Dawley rat at 2 uM by equilibrium dialysis; assay type: ADME, tissue-based, Cerebrospinal fluid; conditions: read-out: PB (converted)
How it was run: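 Binding in pooled rat CSF measured by equilibrium dialysis at 2 µM test concentration.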

[16] = Half life in rat at 1 mg/kg, iv or 3/10 mg/kg, po; assay type: ADME, organism-based; conditions: in vivo; how it was run: as §1
[17] = Plasma concentration C57BL/6J mouse at 10 mg/kg, ip measured at 1 hr post dose; assay type: ADME, organism-based; how it was run: as §6
Rattus norvegicus [18] = assay: Oral bioavailability in rat at 3/10 mg/kg; assay type: ADME, organism-based; conditions: in vivo; how it was run: as §1
[19] = Drug level in CSF of Sprague-Dawley rat at 10 mg/kg, po after 4 hrs by ES-UPLC analysis; assay type: ADME, organism-based, Cerebrospinal fluid; conditions: read-out: Drug uptake; how it was run: as §5
[20] = Ratio of drug level in CSF of Sprague-Dawley rat to unbound plasma concentration in Sprague-Dawley rat at 10 mg/kg, po after 4 hrs by ES-UPLC analysis; assay type: ADME, organism-based; conditions: in vivo; how it was run: as §5
[21] = Clearance in rat hepatocytes assessed as per million cells; assay type: ADME, cell-based, Hepatocyte; conditions: read-out: CLH
[22] = biological target: T2, Catechol O-methyltransferase; assay: Inhibition of c-terminal hexa-His tagged human MB-COMT (unknown origin)
[23] = Fraction unbound in rat plasma by equilibrium dialysis; assay type: ADME, cell-free
How it was run: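 Percent free drug in mouse or rat plasma, measured by equilibrium dialysis.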

Compound	Vdss (Rattus norvegicus [1])	IC50 [5]	IC50 [8]	concentration at 1 h [14]	half-life [16]	concentration at 1 h [17]	F (Rattus norvegicus [18])	hepatocyte CLint [21]	also measured
O=S(=O)(c1ccc(F)cc1)c1cc(F)c(O)c2ncccc12	3.5 L/kg	1.58 µM	3.98 nM	527 ng/g	270 min	5720 ng/mL	100%	15 µL/min/1e6 cells	IC50 [2]: > 10 µM; IC50 [3]: < 1 nM; CSF DOPAC level (% of vehicle) (Rattus norvegicus [4]): 173%; efflux ratio [6]: 0.7; Drug uptake(free) [7]: 7.7 nM; Kp uu at 4 h [9]: 1.2; Papp [10]: > 10 ×10⁻⁶ cm/s; Cp(f) [11]: 48 nM; Activity (Rattus norvegicus [12]): 86%; Ratio [13]: 16; fraction unbound at 2 µM [15]: 0.47; concentration at 4 h [19]: 127 nM; Ratio [20]: 2.6
Cc1ccc(S(=O)(=O)c2cc(O)c3ncccc3c2)cc1	–	–	–	–	–	–	–	–	IC50 [22]: 1580 nM
Cc1ccc(S(=O)(=O)c2cc(Br)c(O)c3ncccc23)cc1	–	> 10 µM	1260 nM	–	–	–	–	–	–
O=C(c1ccc(O)c2ncccc12)N1CCCC1	–	–	> 10000 nM	–	–	–	–	–	–
Cc1ccc(S(=O)(=O)c2ccc(O)c3ncccc23)cc1	–	0.501 µM	20 nM	–	–	–	–	–	IC50 [22]: 20 nM
Cc1cc(S(=O)(=O)N2CCCC2)c2cccnc2c1O	–	3.16 µM	20 nM	55 ng/g	–	576 ng/mL	–	103 µL/min/1e6 cells	–
O=S(=O)(c1ccc(F)cc1)c1cc(Cl)c(O)c2ncccc12	0.23 L/kg	> 10 µM	200 nM	5660 ng/g	534 min	16600 ng/mL	23%	4 µL/min/1e6 cells	Fu [23]: 0.5; efflux ratio [6]: 0.8
Cc1ccc(-c2ccc(O)c3ncccc23)cc1	–	–	251 nM	–	–	–	–	–	–
O=S(=O)(c1cc(Cl)c(O)c2ncccc12)C1CCCC1	0.3 L/kg	7.94 µM	20 nM	2790 ng/g	660 min	14700 ng/mL	37%	18 µL/min/1e6 cells	IC50 [2]: > 10 µM; IC50 [3]: < 1 nM; CSF DOPAC level (% of vehicle) (Rattus norvegicus [4]): 213%; Fu [23]: 0.5; Drug uptake(free) [7]: 5.6 nM; Cp(f) [11]: 32 nM; Activity (Rattus norvegicus [12]): 97%; Ratio [13]: 64; concentration at 4 h [19]: 358 nM; Ratio [20]: 11
O=S(=O)(c1cc(C(F)(F)F)c(O)c2ncccc12)C1CCCC1	–	> 10 µM	> 10000 nM	–	–	–	–	–	–
O=S(=O)(c1ccc(C(F)(F)F)cc1)c1cc(F)c(O)c2ncccc12	3.8 L/kg	6.31 µM	79.4 nM	1090 ng/g	210 min	2540 ng/mL	66%	12 µL/min/1e6 cells	Fu [23]: 0.6; efflux ratio [6]: 1.1
Cc1ccc(S(=O)(=O)c2cc(F)c(O)c3ncccc23)cc1	1.2 L/kg	0.501 µM	6.31 nM	518 ng/g	15.6 min	1740 ng/mL	34%	36 µL/min/1e6 cells	–
Oc1cccc2cccnc12 [OXYQUINOLINE]	–	–	1580 nM	–	–	–	–	–	IC50 [22]: 3160 nM
